Data: article PMC10925177 (bioRxiv, 2024)

Key:
[1] = target: T1, PRMT7 (Homo sapiens, UniProt Q9NVM4); assay: Radioactive methyltransferase assay, PRMT7; format: biochemical; conditions: 10 μM compound
T1 sequence (Q9NVM4 1-692): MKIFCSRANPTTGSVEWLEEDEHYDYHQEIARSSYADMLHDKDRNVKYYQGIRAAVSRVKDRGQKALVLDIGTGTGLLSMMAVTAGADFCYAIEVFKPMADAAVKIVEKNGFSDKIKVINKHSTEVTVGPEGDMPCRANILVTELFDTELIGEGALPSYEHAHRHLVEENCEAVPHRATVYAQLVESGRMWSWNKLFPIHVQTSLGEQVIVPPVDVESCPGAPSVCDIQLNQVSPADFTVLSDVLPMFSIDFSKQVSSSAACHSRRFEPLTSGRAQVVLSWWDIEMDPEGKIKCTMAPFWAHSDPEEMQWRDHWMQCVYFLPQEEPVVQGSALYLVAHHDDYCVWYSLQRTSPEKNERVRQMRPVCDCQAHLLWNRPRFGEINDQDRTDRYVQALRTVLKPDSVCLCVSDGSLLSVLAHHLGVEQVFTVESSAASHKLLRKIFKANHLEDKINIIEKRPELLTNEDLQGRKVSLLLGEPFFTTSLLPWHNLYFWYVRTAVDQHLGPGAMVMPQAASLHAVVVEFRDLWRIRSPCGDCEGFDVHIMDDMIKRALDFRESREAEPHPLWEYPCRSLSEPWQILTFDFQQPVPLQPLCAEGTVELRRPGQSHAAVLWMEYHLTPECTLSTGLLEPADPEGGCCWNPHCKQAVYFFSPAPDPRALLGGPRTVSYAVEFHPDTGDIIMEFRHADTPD
Procedure, shortened: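 The selectivity screen covered 21 protein methyltransferases in radioisotope-based MT HotSpot methyltransferase assays run by a contract laboratory. Test compound was at 10 μM. Each assay was run in duplicate and reported as mean ± SD of the two replicates.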

[2] = test system: 22Rv1 cells; assay: Clonogenicity assay in 22Rv1 cells; format: cell-based; conditions: 8 days treatment, crystal violet
Procedure, shortened: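 22Rv1 cells were seeded at 50,000 per well in 6-well plates. They were treated continuously with the test compound at the indicated concentrations for 8 days, then stained with 0.5% crystal violet. Three independent biological experiments were run.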

[3] = test system: PNT2 cells; assay: Cell viability assay; format: cell-based, human; conditions: 5 days, WST-8 (CCK-8)
Procedure, shortened: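 PNT2 cells were grown at 37 °C in 5% CO2 and treated with serial dilutions of the test compound. The general protocol gives a treatment span of 5–8 days. Viability was measured by CCK-8 (WST-8) absorbance at 450 nm, with 690 nm as reference. IC50 was calculated by curve fitting.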

[4] = test system: G9a mRNA; assay: RT-qPCR of G9a mRNA in H1299 cells; format: cell-based; conditions: 3 μM, 24 h, normalized to DMSO
Procedure, shortened: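 H1299 cells were treated with DMSO or test compound at 3 μM for 24 h. Total RNA was extracted and reverse-transcribed to cDNA. qPCR used gene-specific primers for G9a and GLP, and a GAPDH primer set was included.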

[5] = target: T2, GLP (Homo sapiens, UniProt Q9H9B1); assay: Western blot of GLP protein levels in cancer cells; format: cell-based
T2 sequence (Q9H9B1 1-1298): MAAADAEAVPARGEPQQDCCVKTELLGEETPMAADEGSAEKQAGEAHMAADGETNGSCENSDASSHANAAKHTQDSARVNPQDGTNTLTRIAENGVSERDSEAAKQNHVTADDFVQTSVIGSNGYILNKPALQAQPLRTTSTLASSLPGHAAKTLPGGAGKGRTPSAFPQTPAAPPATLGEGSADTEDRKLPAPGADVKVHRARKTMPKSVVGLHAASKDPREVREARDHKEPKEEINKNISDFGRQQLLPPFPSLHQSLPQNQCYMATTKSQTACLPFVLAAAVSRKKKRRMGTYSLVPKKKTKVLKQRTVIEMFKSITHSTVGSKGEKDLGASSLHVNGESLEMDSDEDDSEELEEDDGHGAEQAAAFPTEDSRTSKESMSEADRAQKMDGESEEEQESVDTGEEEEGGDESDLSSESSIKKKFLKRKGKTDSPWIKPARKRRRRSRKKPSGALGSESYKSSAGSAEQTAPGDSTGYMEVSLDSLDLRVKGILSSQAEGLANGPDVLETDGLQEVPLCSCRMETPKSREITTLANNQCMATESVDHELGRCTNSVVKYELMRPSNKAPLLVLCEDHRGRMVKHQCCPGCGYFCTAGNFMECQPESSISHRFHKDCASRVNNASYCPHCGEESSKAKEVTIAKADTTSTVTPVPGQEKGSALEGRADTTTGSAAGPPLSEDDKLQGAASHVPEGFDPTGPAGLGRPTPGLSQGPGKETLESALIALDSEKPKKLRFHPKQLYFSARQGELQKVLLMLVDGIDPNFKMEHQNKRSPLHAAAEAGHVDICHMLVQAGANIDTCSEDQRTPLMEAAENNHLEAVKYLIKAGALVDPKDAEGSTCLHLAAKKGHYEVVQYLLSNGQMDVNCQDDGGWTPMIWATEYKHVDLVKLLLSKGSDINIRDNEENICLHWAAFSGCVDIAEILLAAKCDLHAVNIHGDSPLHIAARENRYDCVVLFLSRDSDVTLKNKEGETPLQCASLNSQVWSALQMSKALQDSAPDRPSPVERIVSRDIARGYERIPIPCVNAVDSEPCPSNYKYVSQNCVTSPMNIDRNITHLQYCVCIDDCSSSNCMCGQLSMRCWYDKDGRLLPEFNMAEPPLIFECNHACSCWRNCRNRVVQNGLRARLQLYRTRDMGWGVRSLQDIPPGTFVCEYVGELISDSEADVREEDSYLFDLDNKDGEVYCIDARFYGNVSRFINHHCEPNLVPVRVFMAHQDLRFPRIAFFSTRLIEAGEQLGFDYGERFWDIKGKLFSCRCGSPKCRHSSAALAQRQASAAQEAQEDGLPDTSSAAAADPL
Procedure, shortened: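 Cells (22Rv1, K562, H1299) were treated for 24 h at the indicated concentrations; 22Rv1 time courses were run at 3 μM. Cells were lysed in RIPA with protease inhibitors, and 10–30 μg of protein was resolved by SDS-PAGE and transferred to PVDF. Blots were probed overnight at 4 °C, with vinculin/β-actin as loading controls. Band intensity was normalised to DMSO, with n = 2 independent experiments (mean ± SD).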

[6] = target: T1, PRMT7; assay: Western blot of PRMT7 protein level in 22Rv1 cells; format: cell-based; conditions: indicated concentration, 24 h, WB
Procedure, shortened: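 22Rv1 cells were treated with the test compound at the indicated concentrations for 24 h. Cells were lysed in RIPA containing protease inhibitor cocktail, and protein was resolved by SDS-PAGE and transferred to PVDF. Primary antibody was applied overnight at 4 °C, with β-actin as loading control. Blots are representative of two independent experiments.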

SMILES: COc1cc2c(NC3CCN(CCCC(=O)NCCCCCCCCCCCC(=O)N[C@H](C(=O)N4C[C@H](O)C[C@H]4C(=O)NCc4ccc(-c5scnc5C)cc4)C(C)(C)C)CC3)nc(N3CCC(F)(F)CC3)nc2cc1OCCCN1CCCC1 [Compound 10, (2S,4R)-1-((S)-2-(12-(4-(4-((2-(4,4-difluoropiperidin-1-yl)-6-methoxy-7-(3-(pyrrolidin-1-yl)propoxy)quinazolin-4-yl)amino)piperidin-1-yl)butanamido)dodecanamido)-3,3-dimethylbutanoyl)-4-hydroxy-N-(4-(4-methylthiazol-5-yl)benzyl)pyrrolidine-2-carboxamide]
- inhibition of PRMT7 [1]: moderately inhibited
- inhibition of 22Rv1 cell colony formation [2]: able to inhibit
- cell viability of normal prostate cells [3]: does not affect the cell viability
- mRNA levels of G9a [4]: did not significantly alter
- GLP degradation, in words ([5]; 22Rv1 cells, 1 μM, 24 h, WB (Figure 3A)): potently induced degradation
- duration of GLP degradation effect ([5]; 22Rv1 cells, 3 μM): up to 48 h
- time at which GLP degradation was first observed ([5]; 22Rv1 cells, 3 μM): 4 h
- time to complete GLP degradation ([5]; 22Rv1 cells, 3 μM): around 24 h
- GLP degradation, in words ([5]; H1299 cells, 3 μM, 24 h, WB): degraded
- GLP degradation, in words ([5]; K562 cells, 3 μM, 24 h, WB): induced G9a and GLP degradation
- DC50 ([5]; read-out: half-maximal degradation concentration (DC50) for GLP, 22Rv1 cells, 24 h, WB): 260 ± 53 nM
- PRMT7 degradation [6]: cannot induce the degradation
